{"data": "Experimental data pooled from the literature", "note": "Each line is one published result; the experiments were not run side by side."}
{"Structure (SMILES)": "CCCNc1nc(N(C)C)c2c(c1O)C(=O)C1=C(O)[C@]3(O)C(=O)C(C(N)=O)=C(O)[C@@H](N(C)C)[C@@H]3C[C@@H]1C2.Cl.Cl", "organism": "Enterobacter cloacae", "test": "microbial growth, broth dilution", "test system": "ATCC13047", "measurement": "MIC", "result": "> 32 µg/mL"}
{"Structure (SMILES)": "C/C=C(\\C)c1cc(O)c(C)c(OC(=O)c2c(C)c(Cl)c(O)c(Cl)c2O)c1", "organism": "Enterococcus gallinarum", "test": "microbial growth, broth dilution", "test system": "GALLINARUM", "measurement": "MIC", "result": "8 µg/mL"}
{"Structure (SMILES)": "C/C(=C\\c1ccc(C#N)cc1)C(=O)Nc1ccc(C(=O)N[C@@H](CC(N)=O)C(=O)Nc2ccc(C(=O)Nc3ccc(C(=O)Nc4ccc(C(=O)O)cc4)c(O)c3OC(C)C)cc2)cc1", "organism": "Serratia marcescens", "test": "microbial growth", "test system": "DSM30121", "measurement": "MIC", "result": "> 64 µg/mL"}
{"Structure (SMILES)": "CN(C)[C@@H]1C(O)=C(C(N)=O)C(=O)[C@@]2(O)C(O)=C3C(=O)c4c(O)c(N)nc(F)c4C[C@H]3C[C@@H]12.Cl.Cl", "organism": "Enterobacter cloacae", "test": "microbial growth, broth dilution", "test system": "ATCC13047", "measurement": "MIC", "result": "0.5 µg/mL"}
{"Structure (SMILES)": "CCCC[C@H]1CN(CCCC[C@H]2CNC(=N)N2CCc2cccc(C(F)(F)F)c2)C(=N)N1CCCCC1CCCCC1", "organism": "Enterobacter cloacae", "test": "microbial killing", "measurement": "MBC", "result": "4.2 µM"}
{"Structure (SMILES)": "CC(C)OCCNc1nc(Cl)c2c(c1O)C(=O)C1=C(O)[C@]3(O)C(=O)C(C(N)=O)=C(O)[C@@H](N(C)C)[C@@H]3C[C@@H]1C2.Cl.Cl.Cl", "organism": "Enterobacter cloacae", "test": "microbial growth, broth dilution", "test system": "ATCC13047", "measurement": "MIC", "result": "32 µg/mL"}
{"Structure (SMILES)": "CO[C@@H](C(N)=O)[C@H](NC(=O)c1ccc(NC(=O)c2ccc(C#N)cc2)cc1)C(=O)Nc1ccc(C(=O)Nc2ccc(C(=O)Nc3ccc(C(=O)O)cc3)c(O)c2OC(C)C)cc1", "organism": "Serratia marcescens", "test": "microbial growth", "test system": "DSM30121", "measurement": "MIC", "result": "> 64 µg/mL"}
{"Structure (SMILES)": "C/C=C(\\C)c1cc(OC(=O)c2c(C)c(Cl)c(O)c(Cl)c2O)c(C)c(O)c1C(=O)O", "organism": "Enterococcus gallinarum", "test": "microbial growth, broth dilution", "test system": "GALLINARUM", "measurement": "MIC", "result": "64 µg/mL"}
{"Structure (SMILES)": "CC(C)Oc1c(NC(=O)c2ccc(NC(=O)[C@H](CC(N)=O)NC(=O)c3ccc(NC(=O)c4ccc(C#N)cn4)cc3)cc2)ccc(C(=O)Nc2ccc(C(=O)O)cc2)c1O", "organism": "Enterobacter cloacae", "test": "microbial growth", "test system": "DSM30054", "measurement": "MIC", "result": "> 64 µg/mL"}
{"Structure (SMILES)": "Cc1c(CN(C)C(=O)/C=C/c2cnc3c(c2)CC(CCN)C(=O)N3)oc2ccccc12.Cl (centres unmarked)", "organism": "Enterobacter cloacae", "test": "microbial growth, broth dilution", "measurement": "MIC", "result": "8 µg/mL"}
{"Structure (SMILES)": "CN[C@H](CC(C)C)C(=O)N[C@H]1C(=O)N[C@@H](CC(N)=O)C(=O)N[C@H]2C(=O)N[C@H]3C(=O)N[C@H](C(=O)N[C@H](C(=O)O)c4cc(O)cc(O)c4-c4cc3ccc4O)[C@H](O)c3ccc(c(Cl)c3)Oc3cc2cc(c3O[C@@H]2O[C@H](CO)[C@@H](O)[C@H](O)[C@H]2O[C@H]2C[C@](C)(N)[C@H](O)[C@H](C)O2)Oc2ccc(cc2Cl)[C@H]1O", "organism": "Enterococcus gallinarum", "test": "microbial growth, broth dilution", "test system": "GALLINARUM", "measurement": "MIC", "result": "4 µg/mL"}
